Shown is part of a subset that was picked to be rich in hits.
IDH1 mut inh – inhibitors of IDH1 R132H reductase, primary screen, biochemical, plate reader, single point; Isocitrate dehydrogenase [NADP] cytoplasmic (Homo sapiens), O75874; diaphorase/resazurin fluorescence, 60 min; AID 624101, 2012; 0.18% of 70,000 active; inhibition, % at 10 µM; in the data active = inhibition above about 34%; inconclusive = no clear call, values can overlap the other calls; inactive = below about 11%
Target sequence (O75874 whole entry R132H): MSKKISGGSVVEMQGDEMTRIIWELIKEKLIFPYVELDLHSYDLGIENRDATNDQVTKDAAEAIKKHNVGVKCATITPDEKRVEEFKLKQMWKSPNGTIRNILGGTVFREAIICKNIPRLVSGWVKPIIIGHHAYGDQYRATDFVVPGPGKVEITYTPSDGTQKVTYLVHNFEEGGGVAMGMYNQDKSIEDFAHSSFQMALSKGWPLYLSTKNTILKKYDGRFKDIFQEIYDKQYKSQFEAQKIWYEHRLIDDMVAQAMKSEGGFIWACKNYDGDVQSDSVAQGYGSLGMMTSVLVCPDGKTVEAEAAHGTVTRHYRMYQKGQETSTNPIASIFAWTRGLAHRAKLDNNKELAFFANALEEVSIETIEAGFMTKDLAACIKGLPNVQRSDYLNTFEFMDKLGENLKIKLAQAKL
T cruzi growth-1 – T. cruzi intracellular proliferation inhibitors, primary screen, cell-based, beta-gal Tulahuen parasites, NIH3T3 host, luminescence | T. cruzi beta-gal in NIH3T3, GalScreen luminescence, 90 h | 5.9% of 77,000 active | inhibition, % at 8.34 µM | AID 624255, 2012;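 active = mean inhibition above about 93%, with at least 55% of replicates each passing it, limit read from the data, passing the limit was not always enough; inconclusive = only one of those two conditions holds; inactive = neither condition holds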
KDM4C inh – inhibitors of GASC-1 (KDM4C) histone demethylase, primary screen, biochemical, single concentration HTS. Lysine-specific demethylase 4C (Homo sapiens), Q9H3R0. GST-KDM4C 2-372, H3K9me3 peptide, LANCE TR-FRET. inhibition, % at 12.5 µM. 0.15% of 96,000 active. AID 720574, 2013;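 active = mean replicate inhibition above about 25%, with at least 55% of replicates also reaching it, limit read from the data, passing the limit was not always enough; inconclusive = only one of those two conditions met; inactive = neither condition met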
Target sequence (Q9H3R0 2-372 limits assumed): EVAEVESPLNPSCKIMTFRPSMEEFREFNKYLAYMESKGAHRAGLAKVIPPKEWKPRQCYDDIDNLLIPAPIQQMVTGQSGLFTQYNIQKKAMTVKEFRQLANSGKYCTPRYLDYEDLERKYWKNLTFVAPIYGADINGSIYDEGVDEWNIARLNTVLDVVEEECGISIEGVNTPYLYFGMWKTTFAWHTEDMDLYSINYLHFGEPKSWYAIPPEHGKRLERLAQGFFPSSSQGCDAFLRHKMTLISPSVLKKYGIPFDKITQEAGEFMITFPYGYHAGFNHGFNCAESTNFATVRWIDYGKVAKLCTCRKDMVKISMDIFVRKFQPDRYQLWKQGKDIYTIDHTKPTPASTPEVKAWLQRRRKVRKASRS
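System – N-terminal GST-fused human GASC-1 (KDM4C) fragment, residues 2-372 · Input – enzyme final amount 10 nM · Technique – LANCE TR-FRET, Eu antibody, ULight-streptavidin, EDTA, ex 340 nm, em 618/671 nm · Medium – HEPES buffer, pH 7.5, plus ascorbate · Incubation – enzyme reaction 30 min, then detection 60 min, both room temperature · Reagent – H3K9me3 peptide with Fe(II)/2OG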
T cruzi growth-2 – T. cruzi intracellular proliferation inhibitors, confirmation, cell-based, NIH3T3 host, beta-gal parasite, luminescence, cherry-pick; shares compounds with T cruzi growth-1; T. cruzi beta-gal in NIH3T3, GalScreen luminescence, 90 h; inhibition, % at 8.35 µM; 72% of 5,600 active;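 active = mean replicate inhibition above about 95% and at least 55% of replicates individually reaching it, limit read from the data; inconclusive = only one of the two criteria is met; inactive = neither criterion is met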
T cruzi growth-3 – inhibitors of intracellular T. cruzi replication, confirmation, NIH3T3 host cells, beta-gal parasites, cherry-pick, set 2; T. cruzi beta-gal in NIH3T3, GalScreen luminescence, 90 h; 21% of 5,600 active; inhibition, % at 2.09 µM; shares compounds with T cruzi growth-1; AID 651740, 2012;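 active = mean inhibition above about 95%, with at least 55% of replicates also reaching it, limit read from the data; inconclusive = meets just one of the two conditions; inactive = meets neither condition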
3T3 cytotox – cytotoxicity in mouse NIH/3T3 fibroblasts, confirmation, cytotoxicity control for T. cruzi proliferation inhibitor project, cell-based, cherry-pick, single point; NIH/3T3 viability, CellTiter-Glo ATP luminescence, 90 h; shares compounds with T cruzi growth-1; 14% of 5,600 active; cytotoxicity (signal decrease), % at 8.35 µM;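 active = mean signal decrease across replicates above about 35% based on untreated-well scatter, with enough replicates individually passing, limit read from the data; inconclusive = no rule stated though some were filed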
3T3 cytotox 2 – NIH/3T3 fibroblast cytotoxicity, confirmation, cytotoxicity control, cell-based, cherry-pick, single point, set 2; inhibition, % at 24.9 µM; 56% of 5,600 active; shares compounds with T cruzi growth-1; NIH/3T3 viability, CellTiter-Glo ATP luminescence, 90 h; AID 651744, 2012;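 active = mean loss of cell viability signal at or above a set limit, and enough replicates individually reaching it; inconclusive = meets only the mean limit or only the replicate share; inactive = meets neither condition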
Each line names hits and unclear results; the compound was inactive in the other large screens (follow-up assays come after a bar, where shown).

CC=Cc1ccc2n(c1=O)C[C@H]1[C@H](CO)[C@@H](C(=O)N3CCc4ccccc4C3)[C@@H]2N1CCC (mixture of isomers)	T cruzi growth-1 102.9 (no result: IDH1 mut inh) | T cruzi growth-2 inactive | T cruzi growth-3 inactive | 3T3 cytotox inactive | 3T3 cytotox 2 inactive
CN1C(=O)c2cc(NC(=O)c3ccc(C(F)(F)F)cc3)ccc2OC[C@@H]2O[C@@H](CC(=O)NC3Cc4ccccc4C3)CC[C@H]21	T cruzi growth-1 99.8 (no result: IDH1 mut inh) | T cruzi growth-2 105.8 | T cruzi growth-3 inactive | 3T3 cytotox inconclusive | 3T3 cytotox 2 43.0
CC(=O)Nc1ccc(NC(=O)CN(c2ccc(Br)c(C)c2)S(C)(=O)=O)cc1	none (no result: T cruzi growth-1, KDM4C inh)
N#C[C@H]1[C@H](c2ccc(-c3ccc(F)cc3)cc2)[C@H](CO)N1C(=O)Cc1ccccc1	none (no result: IDH1 mut inh)
C[C@H](CO)N1C[C@H](C)[C@@H](CN(C)Cc2ccc3c(c2)OCO3)Oc2ccc(NS(=O)(=O)c3ccc(Cl)cc3)cc2CC1=O	none
O=C(Nc1ccc(F)cc1)N1CCCCN2[C@@H](CO)[C@H](c3ccc(-c4ccccc4F)cc3)[C@@H]2C1	T cruzi growth-1 106 (no result: IDH1 mut inh, KDM4C inh) | T cruzi growth-2 inactive | T cruzi growth-3 inactive | 3T3 cytotox 55 | 3T3 cytotox 2 104
Cc1sc2ncnc(SCC(=O)C(C)(C)C)c2c1C	none (no result: T cruzi growth-1, KDM4C inh)
COc1ccc(C#Cc2ccc3c(c2)O[C@H](CN(C)C)[C@@H](C)CN([C@@H](C)CO)S3(=O)=O)cc1	T cruzi growth-1 inconclusive | T cruzi growth-2 109.0 | T cruzi growth-3 inactive | 3T3 cytotox inactive | 3T3 cytotox 2 102.8
C[C@@H]1CCCCO[C@@H](CN(C)Cc2ccc(C(F)(F)F)cc2)[C@H](C)CN([C@@H](C)CO)C(=O)c2cc(NC(=O)Nc3cccc4ccccc34)ccc2O1	T cruzi growth-1 122.6 | T cruzi growth-2 110.7 | T cruzi growth-3 109.8 | 3T3 cytotox inactive | 3T3 cytotox 2 inactive
C[C@H](CO)N1C[C@H](C)[C@H](CN(C)Cc2ccc(C(=O)O)cc2)Oc2c(NS(=O)(=O)c3cn(C)cn3)cccc2C1=O	T cruzi growth-1 inconclusive (no result: IDH1 mut inh) | T cruzi growth-2 inactive | T cruzi growth-3 inactive | 3T3 cytotox inactive | 3T3 cytotox 2 inactive
N#C[C@H]1[C@H](c2ccc(-c3ccccc3)cc2)[C@H](CO)N1C(=O)Cc1ccncc1	T cruzi growth-1 102.2 (no result: IDH1 mut inh) | T cruzi growth-2 109.8 | T cruzi growth-3 inactive | 3T3 cytotox inactive | 3T3 cytotox 2 inconclusive
COc1ccc(-c2ccc([C@@H]3[C@@H](C#N)N(C(=O)C4CC4)[C@H]3CO)cc2)cc1	none (no result: IDH1 mut inh)
O=S(=O)(c1ccccc1)N1CCCCN2[C@H](C1)[C@H](c1ccc(C#Cc3ccccc3)cc1)[C@@H]2CO	T cruzi growth-1 inconclusive (no result: IDH1 mut inh) | T cruzi growth-2 101 | T cruzi growth-3 inactive | 3T3 cytotox inconclusive | 3T3 cytotox 2 105
COc1ccc(C)cc1N(CC(=O)Nc1ccc(Br)cc1F)S(C)(=O)=O	none (no result: T cruzi growth-1, KDM4C inh)
O=C(C[C@@H]1C[C@@H]2c3cc(NS(=O)(=O)c4ccc(F)cc4)ccc3O[C@@H]2[C@@H](CO)O1)N1CCCCC1	none (no result: T cruzi growth-1)
COc1ccc(CN(C)C[C@@H]2OCCCC[C@H](C)Oc3ccc(NC(=O)C4CCCCC4)cc3C(=O)N([C@@H](C)CO)C[C@@H]2C)cc1	none
N#C[C@@H]1[C@@H](c2ccc(/C=C/c3ccccc3)cc2)[C@@H](CO)N1C(=O)C1CCCC1	none (no result: IDH1 mut inh)
O=C(NC(=S)c1c(-c2ccccc2)cc2ccccn12)c1ccccc1	none (no result: T cruzi growth-1, KDM4C inh)
C[C@@H]1CN([C@H](C)CO)C(=O)c2cc(NC(=O)Nc3ccc4c(c3)OCO4)ccc2O[C@@H](C)CCCCO[C@@H]1CN(C)Cc1ccc(C(F)(F)F)cc1	none (no result: IDH1 mut inh)
O=C(Nc1ccccc1F)N1C[C@@H]2[C@H](c3ccccc31)[C@H](CO)N2C(=O)C1CC1	none (no result: IDH1 mut inh)
CCC(=O)N(C)C[C@H]1Oc2cc(C#CCN(C)C)ccc2S(=O)(=O)N([C@H](C)CO)C[C@@H]1C	T cruzi growth-1 101.5 | T cruzi growth-2 97.4 | T cruzi growth-3 inactive | 3T3 cytotox inactive | 3T3 cytotox 2 inactive
CC(=O)Nc1ccc(NC(=O)CSC2=NC(c3ccccc3)CC(=O)N2)cc1 (centres undefined)	none (no result: T cruzi growth-1, KDM4C inh)
CCC(Sc1nnc2c3ccccc3n(C)c2n1)C(=O)Nc1ncccc1Cl (centres undefined)	none (no result: T cruzi growth-1, KDM4C inh)
Cc1ccc(-c2nc(S(=O)(=O)c3ccc(Cl)cc3)c(SCC(N)=O)o2)cc1	none (no result: T cruzi growth-1, KDM4C inh)
N#Cc1c(C(F)(F)F)cc(-c2ccccc2)nc1SCC(=O)Nc1ccccc1C(F)(F)F	none (no result: T cruzi growth-1, KDM4C inh)
Cc1cc(O)c(Cc2c(O)cc(C)c(C=O)c2O)c(O)c1C	none (no result: T cruzi growth-1, KDM4C inh)
CN1c2ccc(-c3ccccc3F)cc2[C@@H]2[C@@H](CCN2S(=O)(=O)c2ccccc2F)[C@@H]1CO	T cruzi growth-1 116 (no result: IDH1 mut inh) | T cruzi growth-2 100 | T cruzi growth-3 inactive | 3T3 cytotox inconclusive | 3T3 cytotox 2 41
C=CC1(C)C=C2CCC3C(C)(C)C(O[C@@H]4O[C@@H](CO)[C@H](O)[C@H]4O)CCC3(C)C2CC1O[C@@H]1O[C@H](CO)[C@@H](O)[C@H](O)[C@H]1O (some centres undefined)	none (no result: T cruzi growth-1, KDM4C inh)
O=C(CC1Nc2cccc3cccc(c23)NC1=O)Nc1ccc([N+](=O)[O-])cc1 (centres undefined)	none (no result: T cruzi growth-1, KDM4C inh)
COc1ccc(-c2ccc([C@H]3[C@@H](C#N)N(C(=O)C4CC4)[C@@H]3CO)cc2)cc1	T cruzi growth-1 106 (no result: IDH1 mut inh) | T cruzi growth-2 inactive | T cruzi growth-3 inactive | 3T3 cytotox inactive | 3T3 cytotox 2 37
COCCCNc1ncnc(N)c1[N+](=O)[O-]	none (no result: T cruzi growth-1, KDM4C inh)
COc1ccc(NC(=O)Nc2ccc3c(c2)C(=O)N([C@H](C)CO)C[C@H](C)[C@@H](CN(C)S(=O)(=O)c2ccc(Cl)cc2)OCCCC[C@@H](C)O3)cc1	none
C[C@H]1CCCCO[C@H](CN(C)S(=O)(=O)c2ccc(Cl)cc2)[C@@H](C)CN([C@@H](C)CO)C(=O)c2cc(NC(=O)Cc3ccccc3)ccc2O1	T cruzi growth-1 112.0 (no result: IDH1 mut inh) | T cruzi growth-2 103.3 | T cruzi growth-3 inactive | 3T3 cytotox inactive | 3T3 cytotox 2 inactive
COc1cccc(S(=O)(=O)N(C)C[C@@H]2Oc3ncc(C#CCC(C)C)cc3C(=O)N([C@@H](C)CO)C[C@@H]2C)c1	none
Cc1ccc(S(=O)(=O)Nc2ccc3c(c2)C(=O)N([C@@H](C)CO)C[C@H](C)[C@H](CN(C)C(=O)Nc2ccc(C(F)(F)F)cc2)OCCCC[C@H](C)O3)cc1	none (no result: T cruzi growth-1)
Cn1c(=O)c(C(=O)NCCCO)c(O)c2ccccc21	none (no result: T cruzi growth-1, KDM4C inh)
C[C@H](CO)N1C[C@H](C)[C@H](CN(C)Cc2ccc(C(F)(F)F)cc2)Oc2ccc(NC(=O)C3CC3)cc2CC1=O	none
CN1C(=O)c2cc(NC(=O)c3cccc(F)c3)ccc2OC[C@H]2O[C@H](CC(=O)N3CCc4ccccc4C3)CC[C@@H]21	none (no result: IDH1 mut inh)
